In ChEMBL document CHEMBL4257564, “Rational Design, Synthesis, and Pharmacological Characterization of Novel Ghrelin Receptor Inverse Agonists as Potential Treatment against Obesity-Related Metabolic Diseases” (J Med Chem, 2018):

Assays:
Mus musculus [1] = experiment: Anti-obesity activity in C57BL/6J mouse assessed as inhibition of anamorelin-induced increase in food intake by measuring cumulative food intake at 30 mg/kg, po pretreated for 10 mins followed by anamorelin addition and measured after 2 hrs post dose (reference value: 1.37 +/- 0.05 g)
Mus musculus [2] = experiment: Anti-obesity activity in C57BL/6J mouse assessed as inhibition of anamorelin-induced increase in food intake by measuring cumulative food intake at 10 mg/kg, ip pretreated for 10 mins followed by anamorelin addition and measured after 1 hr post dose (reference value: 0.63 +/- 0.04 g); type: functional
How it was run: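 Male C57BL/6J mice (18–22 g at arrival), fed ad libitum. Dosed 10 mg/kg i.p. at t = 0 in 10% DMAC/6% Solutol HS 15/84% PBS, then anamorelin 30 mg/kg p.o. (0.5% CMC) at 10 min. Cumulative food intake recorded at 1, 2, 4, 8 and 24 h; n=6 per group; mean ± SEM; ANOVA with Dunnett test versus vehicle+anamorelin.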

[3] = target: Growth hormone secretagogue receptor type 1 (Homo sapiens, UniProt Q92847); experiment: Agonist activity at recombinant human GHSR1a expressed in HEK293 cells assessed as induction of intracellular calcium release after 15 mins by FLIPR assay; type: functional, cell-based; settings: hek293
How it was run: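 HEK293 cells stably expressing human GHSR1a, seeded 24 h before the run, then loaded with calcium dye for 30-60 min at room temperature or 37 °C. DMSO-dissolved compounds were added and intracellular calcium release was monitored by FLIPR fluorescence.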

[4] = Protein binding in mouse plasma at 1 uM after 6 hrs by equilibrium dialysis; type: ADME, cell-free; settings: read-out: PPB (converted)
How it was run: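 Compound spiked at 1.0 µM final (0.5% DMSO) into plasma. Equilibrium dialysis against DPBS pH 7.4 across a 12–14 kD membrane for 6 h at 37 °C, in triplicate. Buffer-only controls used for nonspecific binding. Unbound fraction = acceptor/donor concentration by LC-MS/MS; reported as % bound.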

MDR1 = experiment: Apparent permeability across apical to basolateral side in MDCK2 cells expressing human MDR1 at 1 uM after 90 mins in absence of MDR1 inhibitor cyclosporine A by LC-MS/MS analysis; type: ADME, cell-based, Canis lupus familiaris, MDCK-II; settings: dog, MDCK-MDR1
How it was run: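 MDR1-MDCKII monolayers grown 4 days on transwell inserts, with integrity checked by TEER. Test item at 1 µM in HBSS/10 mM HEPES/25 mM glucose pH 7.4, in duplicate, added to the apical side. Receiver sampled after 90 min at 37 °C and analysed by LC-MS/MS; Papp = (dMr/dt)/(A×C0).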

Mus musculus [5] = experiment: Anti-obesity activity in C57BL/6J mouse assessed as inhibition of anamorelin-induced increase in food intake by measuring cumulative food intake at 30 mg/kg, po pretreated for 10 mins followed by anamorelin addition and measured after 1 hr post dose (reference value: 0.63 +/- 0.04 g)
[6] = Plasma clearance in rat at 3 mg/kg, iv after 24 hrs by LC-MS/MS analysis; type: ADME, organism-based
How it was run: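 Rats given 3 mg/kg i.v. via tail vein, in 2% DMSO/50% of 40% HP-β-CD. EDTA plasma sampled at 0.08–24 h and analysed by LC-MS/MS, calibration range 5-5000 ng/mL.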

[7] = Clearance in mouse liver microsomes at 0.625 uM preincubated for 5 mins followed by NADPH addition and measured after 60 mins by LC-MS/MS analysis; type: ADME, microsome; settings: read-out: CLH
How it was run: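 Liver microsomes (0.625 mg/mL protein) in 50 mM potassium phosphate pH 7.4 with 0.625 µM test item, prewarmed 5 min at 37 °C. Reaction started with NADPH (5 mM solution). Samples taken at 0, 5, 15, 30 and 60 min into cold MeCN with internal standard, analysed by LC-MS/MS. Intrinsic clearance derived by the half-life approach.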

Chain of Growth hormone secretagogue receptor type 1 (Q92847 whole entry): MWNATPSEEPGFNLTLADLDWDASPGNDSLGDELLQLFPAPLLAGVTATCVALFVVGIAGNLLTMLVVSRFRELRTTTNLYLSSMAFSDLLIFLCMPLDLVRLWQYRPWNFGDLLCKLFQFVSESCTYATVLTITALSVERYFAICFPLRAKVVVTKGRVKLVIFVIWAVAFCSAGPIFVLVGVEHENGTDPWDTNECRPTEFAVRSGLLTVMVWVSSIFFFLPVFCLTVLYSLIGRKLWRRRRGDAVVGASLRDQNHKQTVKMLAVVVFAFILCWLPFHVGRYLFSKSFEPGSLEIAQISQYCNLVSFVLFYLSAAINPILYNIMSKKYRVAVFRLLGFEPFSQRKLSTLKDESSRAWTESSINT

- EC50 [3]: Not Active
- fraction unbound at 6 h, 1 µM [4]: 0.0002
- Papp A→B at 1.5 h, 1 µM (MDR1): 3.9 ×10⁻⁶ cm/s
- clearance [6]: 15.2 mL/min/kg
- microsomal CLint at 0.625 µM [7]: < 10 µL/min/mg
SMILES: Cc1cc(-c2ccc3c(c2)CC[C@H]3N2CCC(N(C)C(=O)N[C@@H](C)c3ccc(C#CC4CC4)c(Cl)c3Cl)CC2)ncn1
- Activity (Mus musculus [1]): 0.86 g
- Activity (Mus musculus [2]): 0.13 g
- Activity (Mus musculus [5]): 0.22 g
